Experimental data taken from ChEMBL document CHEMBL1148970, “New acylated iridoid glucosides from Vitex altissima” (J Nat Prod, 2004).
Active and inactive are the calls of the source. The rule behind the calls is not given here.

What was measured:
[1] = Antioxidant activity assessed as superoxide radical scavenging activity by NBT method; format: functional
Summary of the method: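 Riboflavin-photogenerated superoxide was detected by NBT reduction (McCord–Fridovich). The mixture held EDTA 6.0 µM, NaCN 3 µg, riboflavin 2 µM, NBT 50 µM and test substance in methanol, in 58 mM phosphate pH 7.8, 3 mL final. A560 was read before and after illumination. IC50 was taken from the plot of concentration in µM against % inhibition.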

[2] = biological target: T1, Polyunsaturated fatty acid 5-lipoxygenase (Homo sapiens) (UniProt P09917); test: Inhibition of 5-lipoxygenase activity at 1000 uM by ferric-xylenol orange peroxide assay relative to control
T1 sequence (whole entry): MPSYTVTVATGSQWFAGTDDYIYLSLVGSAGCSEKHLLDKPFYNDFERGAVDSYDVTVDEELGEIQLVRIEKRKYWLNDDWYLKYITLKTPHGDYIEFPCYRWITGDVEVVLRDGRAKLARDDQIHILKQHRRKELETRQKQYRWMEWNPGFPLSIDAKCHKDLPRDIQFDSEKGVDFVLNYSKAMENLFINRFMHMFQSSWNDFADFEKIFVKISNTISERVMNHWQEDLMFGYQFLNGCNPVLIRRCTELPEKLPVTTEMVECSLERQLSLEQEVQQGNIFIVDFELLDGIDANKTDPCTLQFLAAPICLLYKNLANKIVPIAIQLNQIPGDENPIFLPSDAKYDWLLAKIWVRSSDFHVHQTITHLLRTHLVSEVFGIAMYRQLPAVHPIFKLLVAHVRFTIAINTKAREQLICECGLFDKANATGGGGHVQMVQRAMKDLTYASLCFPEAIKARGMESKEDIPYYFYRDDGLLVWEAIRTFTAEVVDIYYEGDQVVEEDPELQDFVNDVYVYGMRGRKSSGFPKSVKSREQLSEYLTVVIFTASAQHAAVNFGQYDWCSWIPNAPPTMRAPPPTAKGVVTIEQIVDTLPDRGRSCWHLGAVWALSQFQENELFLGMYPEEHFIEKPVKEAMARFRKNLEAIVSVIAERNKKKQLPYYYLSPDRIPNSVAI
Summary of the method: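 Modified ferric-xylenol orange peroxide assay. 5-Lipoxygenase with test substance and linoleic acid (80 mM) in 50 mM phosphate pH 6.3 was incubated 5 min. Ferric-xylenol orange reagent in perchloric acid was then added and A585 read 2 min later. Percent inhibition is relative to the control. Triplicates averaged.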

[3] = test system: Radical scavenging activity; test: Antioxidant activity assessed as DPPH free radical scavenging activity; format: functional
Summary of the method: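 DPPH was used as a […] methanolic solution and mixed with a range of test concentrations. Mixtures stood in the dark for 50 min, then absorbance at 517 nm was read against a blank. Run in triplicate and averaged.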

Rattus norvegicus [4] = test: Antiinflammatory activity against carrageenan-induced paw edema in Wistar rat at 200 mg/kg, po administered 1 hr before inflammation induction measured after 3 hrs of carrageenan challenge relative to control; format: functional
Summary of the method: (§1)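 Wistar rats of either sex, 180-220 g, groups of six. Test material suspended in 1% Tween-80 and given orally 1 h before 0.1 mL of 1% w/v carrageenan in saline was injected subplantar into the left hind paw. Vehicle controls received 1% Tween-80 at 10 mL/kg. Paw volume was read by plethysmometer at 0 and 3 h. Percent inhibition compares mean edema volume with the control group.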

Rattus norvegicus [5] = test: Antiinflammatory activity against carrageenan-induced paw edema in Wistar rat at 25 mg/kg, po administered 1 hr before inflammation induction measured after 3 hrs of carrageenan challenge relative to control; format: functional; summary of the method: as §1

| IC50 [1] | Activity [2] | IC50 [3] | Structure (SMILES) | inhibition in vivo at 200 mg/kg (Rattus norvegicus [4]) | Activity (Rattus norvegicus [5]) |
| --- | --- | --- | --- | --- | --- |
| 32 µM | inactive | 10.9 µM | C=C1[C@H]2[C@H](O[C@@H]3O[C@H](COC(=O)/C=C/c4ccc(O)c(O)c4)[C@@H](O)[C@H](O)[C@H]3OC(=O)c3ccc(O)cc3)OC=C(C(=O)O)[C@H]2C[C@@H]1O |  |  |
| 381 µM |  | 19 µM | Cc1cc(C(C)(C)C)c(O)c(C(C)(C)C)c1 [BUTYLATED HYDROXYTOLUENE] |  |  |
|  | inactive |  | C[C@H]1[C@H]2[C@H](O[C@@H]3O[C@H](CO)[C@@H](O)[C@H](O)[C@H]3OC(=O)c3ccc(O)cc3)OC=C(C(=O)O)[C@H]2C[C@@H]1O |  |  |
| 31.9 µM | inactive | 11.4 µM | C[C@H]1[C@H]2[C@H](O[C@@H]3O[C@H](COC(=O)/C=C/c4ccc(O)c(O)c4)[C@@H](O)[C@H](O)[C@H]3OC(=O)c3ccc(O)cc3)OC=C(C(=O)O)[C@H]2C[C@@H]1O |  |  |
|  | inactive |  | COc1cc(/C=C/C(=O)OC[C@H]2O[C@@H](O[C@@H]3OC=C(C(=O)O)[C@H]4CC[C@](C)(O)[C@@H]34)[C@H](OC(=O)c3ccc(O)cc3)[C@@H](O)[C@@H]2O)ccc1O | 20% |  |
|  | inactive |  | C[C@]1(O)CC[C@@H]2C(C(=O)O)=CO[C@@H](O[C@@H]3O[C@H](CO)[C@@H](O)[C@H](O)[C@H]3OC(=O)c3ccc(O)cc3)[C@@H]21 |  |  |
|  |  |  | O=C([O-])Cc1ccccc1Nc1c(Cl)cccc1Cl.[Na+] [DICLOFENAC SODIUM] |  | 62% |
|  | inactive |  | C=C1[C@H]2[C@H](O[C@@H]3O[C@H](CO)[C@@H](O)[C@H](O)[C@H]3OC(=O)c3ccc(O)cc3)OC=C(C(=O)O)[C@H]2C[C@@H]1O |  |  |
| 24.3 µM | inactive | 15.2 µM | C[C@]1(O)CC[C@@H]2C(C(=O)O)=CO[C@@H](O[C@@H]3O[C@H](COC(=O)/C=C/c4ccc(O)c(O)c4)[C@@H](O)[C@H](O)[C@H]3OC(=O)c3ccc(O)cc3)[C@@H]21 |  |  |
|  | inactive |  | O=C(OCC1=C[C@@H](O)[C@@H]2C=CO[C@@H](O[C@@H]3O[C@H](CO)[C@@H](O)[C@H](O)[C@H]3O)[C@H]12)c1ccc(O)cc1 |  |  |

| Structure (SMILES) | IC50 [1] | Activity [2] | IC50 [3] | inhibition in vivo at 200 mg/kg (Rattus norvegicus [4]) | Activity (Rattus norvegicus [5]) |
| --- | --- | --- | --- | --- | --- |
| COc1ccc(O)c(C(C)(C)C)c1.COc1ccc(O)cc1C(C)(C)C [BUTYLATED HYDROXYANISOLE] | 966 µM |  | 18 µM |  |  |
